Consider 19 compounds from ChEMBL document CHEMBL1132611, “Novel, potent, and selective phosphodiesterase-4 inhibitors as antiasthmatic agents: synthesis and biological activities of a series of 1-pyridylnaphthalene derivatives” (J Med Chem, 1999).

For orientation: IC50 means the concentration at which inhibition is half-maximal. Low readings indicate greater potency in that assay, high ones weaker potency in that assay. A word on the ED50: it is the midpoint of the dose-response relation.

Where “and” joins values, the source holds several entries; their conditions need not be identical. Equal values may be shown once.

Assay [1] relates to Cavia porcellus. Nature of the assay: Change in guinea pig heart rate at 0.1 mg/kg intravenous dose. In kind it is functional.
The next assay deals with Phosphodiesterase 4 (Homo sapiens, UniProt P27815+Q08499+Q07343+Q08493). Nature of the assay: In vitro inhibition of Phosphodiesterase 4 from guinea pig lung. In kind it is protein assay, Cavia porcellus. The following applies: target entry is the homologue from another species.
The target in another assay is Phosphodiesterase 1 (Homo sapiens, UniProt P54750+Q01064+Q14123). Nature of the assay: Inhibition of Phosphodiesterase 1 of guinea pig cardiac ventricle. The assay is classed as protein assay, Cavia porcellus. The following applies: target entry is the homologue from another species. In outline:
(§1)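 PDE1, 2 and 3 came from guinea pig cardiac ventricle and PDE4 and 5 from lung, separated by Resource-Q anion exchange on a sodium acetate gradient at pH 6.5. Assays used 1.0 µM [3H]cAMP or [3H]cGMP in 50 mM Tris-HCl pH 8.0, 5 mM MgCl2 and 4 mM 2-mercaptoethanol, for 30 min at 30 °C. Substrate hydrolysis was kept at or below 20%. Triplicates were run at 3–4 inhibitor levels, and IC50 was read graphically.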

For assay [2], the target named is T1, Phosphodiesterase 3 (Homo sapiens, UniProt Q14432+Q13370). Briefly: In vitro inhibition of Phosphodiesterase 3 activity from guinea pig cardiac ventricle. The note with it: target entry is the homologue from another species. The assay is classed as protein assay, Cavia porcellus. In outline:
as §1

For assay [3], the species on record is Cavia porcellus. Briefly: Inhibition of antigen-induced bronchoconstriction in guinea pigs (95% confidence). In kind it is functional. In outline:
(§2)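 Male Hartley guinea pigs were passively sensitised with iv rabbit anti-ovalbumin antiserum and challenged with ovalbumin 30 µg/kg iv 20–28 h later. Animals were under α-chloralose anaesthesia, ventilated, and paralysed with gallamine. Overflow volume was measured by Konzett–Rössler and expressed as a percentage of the maximum. Compound was given iv 2 min before challenge. ED50 came from the dose–inhibition curve with 95% confidence limits.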

Assay [4] relates to Cavia porcellus. Nature of the assay: Inhibition of antigen-induced bronchoconstriction in guinea pigs 0.1 mg/kg intravenous dose. In kind it is functional. In outline: as §2
In assay [5] the test system is Cavia porcellus. Briefly: Inhibition of antigen-induced bronchoconstriction in guinea pigs 0.3 mg/kg intravenous dose. In kind it is functional. In outline:
as §2

Assay [6] relates to Cavia porcellus. Nature of the assay: Change in guinea pig heart rate at 0.3 mg/kg intravenous dose. In kind it is functional.
Assay [7] relates to Cavia porcellus. Briefly: Change in guinea pig heart rate at 3 mg/kg intravenous dose. The assay is classed as functional.
In assay [8] the test system is Cavia porcellus. Briefly: Change in guinea pig heart rate at 1 mg/kg intravenous dose. The assay is classed as functional.
Assay [9] has as its system Cavia porcellus. Briefly: Inhibition of antigen-induced bronchoconstriction in guinea pigs 3 mg/kg intravenous dose. The assay is classed as functional. The method, boiled down: as §2
Assay [10] has as its system Cavia porcellus. Nature of the assay: Inhibition of antigen-induced bronchoconstriction in guinea pigs at 1 mg/kg intravenous dose. The assay is classed as functional. In outline:
as §2

The target in assay [11] is cGMP-dependent 3',5'-cyclic phosphodiesterase (Homo sapiens, UniProt O00408). Nature of the assay: Inhibition of guinea pig cardiac ventricle Phosphodiesterase 2. Further details: species or system Cavia porcellus. The note with it: target entry is the homologue from another species. In outline: as §1
For assay [12], the species on record is Cavia porcellus. Nature of the assay: Inhibition of antigen-induced bronchoconstriction in guinea pigs. In kind it is functional. The method, boiled down:
as §2

The subject of assay [13] is Cavia porcellus. Nature of the assay: Inhibition of antigen-induced bronchoconstriction in guinea pigs at 0.03 mg/kg intravenous dose. The assay is classed as functional. The method, boiled down:
as §2

In assay [14] the test system is Cavia porcellus. Briefly: Change in guinea pig heart rate at 0.03 mg/kg intravenous dose. In kind it is functional.
Assay [15] addresses T1, Phosphodiesterase 3. Nature of the assay: Inhibition of guinea pig cardiac ventricle Phosphodiesterase 3. In kind it is protein assay, Cavia porcellus. The following applies: target entry is the homologue from another species. In outline: as §1

cGMP-dependent 3',5'-cyclic phosphodiesterase, sequence (O00408 whole entry): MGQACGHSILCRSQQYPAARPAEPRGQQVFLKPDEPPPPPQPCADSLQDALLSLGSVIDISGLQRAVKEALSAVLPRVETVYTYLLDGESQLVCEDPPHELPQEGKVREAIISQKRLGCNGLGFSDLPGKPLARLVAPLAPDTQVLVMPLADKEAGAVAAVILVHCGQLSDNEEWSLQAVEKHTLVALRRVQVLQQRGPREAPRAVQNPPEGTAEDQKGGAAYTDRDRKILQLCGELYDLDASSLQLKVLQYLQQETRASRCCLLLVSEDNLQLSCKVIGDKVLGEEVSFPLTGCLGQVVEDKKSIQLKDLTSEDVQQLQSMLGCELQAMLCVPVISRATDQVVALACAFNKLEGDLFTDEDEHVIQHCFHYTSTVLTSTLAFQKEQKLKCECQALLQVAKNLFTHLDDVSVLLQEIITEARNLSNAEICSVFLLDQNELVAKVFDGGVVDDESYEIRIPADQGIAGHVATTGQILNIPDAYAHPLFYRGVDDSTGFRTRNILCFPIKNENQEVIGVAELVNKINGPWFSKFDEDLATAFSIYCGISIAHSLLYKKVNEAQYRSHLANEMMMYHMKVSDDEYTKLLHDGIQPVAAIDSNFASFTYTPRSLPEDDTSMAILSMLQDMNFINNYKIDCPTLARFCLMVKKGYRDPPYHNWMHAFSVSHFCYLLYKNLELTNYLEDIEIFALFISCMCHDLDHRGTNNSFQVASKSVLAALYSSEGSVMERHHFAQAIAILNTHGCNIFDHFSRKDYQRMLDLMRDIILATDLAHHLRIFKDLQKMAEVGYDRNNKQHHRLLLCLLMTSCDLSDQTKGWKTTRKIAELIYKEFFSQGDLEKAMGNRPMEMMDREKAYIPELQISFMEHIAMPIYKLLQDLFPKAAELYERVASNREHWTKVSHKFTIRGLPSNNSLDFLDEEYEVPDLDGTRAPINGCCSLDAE

In the case of `CCOc1cc2c(-c3ccnc(-n4nc(-c5cccnc5)c5ccccc5c4=O)c3)c(CO)c(CO)cc2cc1OC.Cl`, the values for the Heart rate in the assay on Cavia porcellus [1] and in the assay on Cavia porcellus [6] were 3 delta beats min-1 and 7 delta beats min-1, respectively. Moreover, the IC50 against Phosphodiesterase 4 amounted to 0.16 nM; on Phosphodiesterase 1, 3000 nM; at Phosphodiesterase 3 [2], 490 nM. The same compound showed an ED50 in the assay listed under Cavia porcellus [3] of 0.18 mg/kg. The Reduction with Cavia porcellus [4] came out at 39%; in the assay on Cavia porcellus [5], 69%.
As for `COc1cc2cc(CO)c(CO)c(-c3ccnc(-n4c(=O)c5ccccc5c5ccccc54)c3)c2cc1OC`, the IC50 is given as 0.2 nM at Phosphodiesterase 4 and 41 nM against Phosphodiesterase 3 [2]. Moreover, the Heart rate in the assay with Cavia porcellus [7] came out at 15 delta beats min-1; in the assay with Cavia porcellus [8] it was 18 delta beats min-1. The ED50 in the assay filed under Cavia porcellus [3] was determined as 1.2 mg/kg. The Reduction in the assay on Cavia porcellus [9] is recorded as 91%; in the assay on Cavia porcellus [10], 38%.
With `COc1cc2cc(CO)cc(-c3ccnc(-n4nc(-c5cccnc5)c5ccccc5c4=O)c3)c2cc1OC.Cl`, the IC50 was found to be 0.7 nM at Phosphodiesterase 4 and 81 nM against Phosphodiesterase 3 [2]. Moreover, in the assay with Cavia porcellus [10], the Reduction worked out at 33%.
Regarding `COc1ccc(C2CNC(=O)C2)cc1OC1CCCC1` (racemic) [ROLIPRAM], the IC50 against Phosphodiesterase 1 is greater than 100000 nM; against Phosphodiesterase 3 [2] it was greater than 300000 nM; in [11], greater than 100000 nM.
Consider `Cl.O=c1c2ccccc2c(-c2cccnc2)nn1-c1cc(-c2c(CO)c(CO)cc3ccccc23)ccn1`, for which the values for the IC50 at Phosphodiesterase 4, at Phosphodiesterase 1 and against Phosphodiesterase 3 [2] were 5000 nM, greater than 100000 nM and 50000 nM, respectively.
In the case of `COC(=O)c1cc2cc(OC)c(OC)cc2c(-c2ccnc(-n3nc(-c4cccnc4)c4ccccc4c3=O)c2)c1C(=O)OC.Cl`, the IC50 at Phosphodiesterase 4 is listed as 150 nM; against Phosphodiesterase 3 [2], 29000 nM.
For `COc1cc2cc(CO)c(CO)c(-c3ccnc(-n4nc(-c5ccncc5)c5ccccc5c4=O)c3)c2cc1OC.Cl`, in the assay listed under Cavia porcellus [12], it took a dose of 0.17 mg/kg to reach the 50% effect level (ED50). Moreover, the Heart rate with Cavia porcellus [1] was determined as 12 delta beats min-1; in the assay with Cavia porcellus [8] it was 29 delta beats min-1; in the assay with Cavia porcellus [6], 10 delta beats min-1. The IC50 against Phosphodiesterase 4 is reported as 0.49 nM; on Phosphodiesterase 1, 2000 nM; against Phosphodiesterase 3 [2], 100 nM. The Reduction worked out at 15% with Cavia porcellus [4], 82% with Cavia porcellus [5] and 92% in the assay with Cavia porcellus [10].
In the case of `COc1cc2cc(CO)c(CO)c(-c3cccc(-n4nc(-c5cccnc5)c5ccccc5c4=O)n3)c2cc1OC.Cl`, the IC50 amounted to 15 nM at Phosphodiesterase 4 and 5600 nM at Phosphodiesterase 3 [2].
As for `COc1cc2cc(CO)c(CO)c(-c3ccnc(-n4ncc5ccccc5c4=O)c3)c2cc1OC`, the Heart rate in the assay with Cavia porcellus [1] is given as 16 delta beats min-1; with Cavia porcellus [7], 55 delta beats min-1; in the assay with Cavia porcellus [8], 11 delta beats min-1. Further, the values for the IC50 on Phosphodiesterase 4, against Phosphodiesterase 1 and at Phosphodiesterase 3 [2] were 0.68 nM, 5000 nM and 250 nM, respectively. The ED50 in the assay listed under Cavia porcellus [3] is 0.24 mg/kg. The Reduction is reported as 25% in the assay with Cavia porcellus [4], 91% in the assay with Cavia porcellus [9] and 87% in the assay on Cavia porcellus [10].
Consider `CCOc1cc2cc(CO)c(CO)c(-c3ccnc(-n4nc(-c5cccnc5)c5ccccc5c4=O)c3)c2cc1OC.Cl`, for which the Heart rate with Cavia porcellus [1] (0.1 mg/kg) was 7 delta beats min-1 and 18 delta beats min-1. Further, the IC50 came out at 0.9 nM at Phosphodiesterase 4, 20000 nM on Phosphodiesterase 1 and 34 nM on Phosphodiesterase 3 [2]. For the same compound, the ED50 in the assay filed under Cavia porcellus [3] turned out to be 0.17 mg/kg. Besides, the figures for the Reduction with Cavia porcellus [4] and in the assay with Cavia porcellus [5] were 23% and 77%, respectively.
`COc1cc2c(-c3ccnc(-n4nc(-c5cccnc5)c5ccccc5c4=O)c3)c(CO)c(CO)cc2cc1OC1CCCC1.Cl`: the figures for the IC50 against Phosphodiesterase 4 and on Phosphodiesterase 3 [2] were 30 nM and 690 nM, respectively.
For `COc1cc2cc(CO)c(CO)c(-c3ccnc(-n4nc(-c5cccnc5)c5ccccc5c4=O)c3)c2cc1OCc1ccccc1.Cl`, the figures for the IC50 against Phosphodiesterase 4 and at Phosphodiesterase 3 [2] were 17 nM and 16000 nM, respectively.
`COc1cc2cc(CO)c(CO)c(-c3ccnc(-n4nc(-c5ccccn5)c5ccccc5c4=O)c3)c2cc1OC.Cl`: the Reduction in the assay with Cavia porcellus [13] is -25%; in the assay with Cavia porcellus [4], 40%; in the assay on Cavia porcellus [5], 78%; with Cavia porcellus [10], 87%. For the same compound, the Heart rate with Cavia porcellus [1] is recorded as 5 delta beats min-1; in the assay on Cavia porcellus [14], 3 delta beats min-1; in the assay with Cavia porcellus [8], 22 delta beats min-1; in the assay on Cavia porcellus [6], 7 delta beats min-1. The IC50 at Phosphodiesterase 4 was 0.55 nM; against Phosphodiesterase 1, 4000 nM; at Phosphodiesterase 3 [2] it was 170 nM. Also, the ED50 in the assay listed under Cavia porcellus [3] was 0.18 mg/kg.
Turning to `COc1cc2cc(CO)c(CO)c(-c3ccc(-n4nc(-c5cccnc5)c5ccccc5c4=O)nc3)c2cc1OC.Cl`, the IC50 is recorded as 40 nM against Phosphodiesterase 4, greater than 100000 nM at Phosphodiesterase 1 and 80000 nM on Phosphodiesterase 3 [2].
Turning to `COc1cc2ccc(CO)c(-c3ccnc(-n4nc(-c5cccnc5)c5ccccc5c4=O)c3)c2cc1OC.Cl`, the IC50 against Phosphodiesterase 4 was determined as 31 nM; on Phosphodiesterase 3 [2], 700 nM.
Regarding `COc1cc2c(-c3ccnc(-n4nc(-c5cccnc5)c5ccccc5c4=O)c3)c(CO)c(CO)cc2cc1OCc1ccccc1.Cl.Cl`, the results for the IC50 against Phosphodiesterase 3 [15] and against Phosphodiesterase 4 were greater than 100000 nM and 700 nM, respectively.
With `COc1cc2cc(CO)c(CO)c(-c3ccnc(-n4ccccc4=O)c3)c2cc1OC`, the figures for the IC50 on Phosphodiesterase 4, against Phosphodiesterase 1 and at Phosphodiesterase 3 [2] were 80 nM, 50000 nM and 2000 nM, respectively.
In the case of `COc1cc2cc(COC(C)=O)c(COC(C)=O)c(-c3ccnc(-n4nc(-c5cccnc5)c5ccccc5c4=O)c3)c2cc1OC.Cl`, the IC50 against Phosphodiesterase 4 came out at 190 nM; against Phosphodiesterase 3 [2], 3500 nM.
For the compound `COc1cc2cc(CO)c(CO)c(-c3ccnc(-n4ccc(=O)c5ccccc54)c3)c2cc1OC`, the IC50 on Phosphodiesterase 4 is given as 40 nM; against Phosphodiesterase 1, 9000 nM; at Phosphodiesterase 3 [2], 400 nM.
